In article PMC10249145 (Cardiovascular & hematological agents in medicinal chemistry, 2023):

What was measured:
human FXIIa = target: T1, human FXIIa (Homo sapiens, UniProt P00748); assay: Direct inhibition of human FXIIa, chromogenic substrate hydrolysis assay; assay type: biochemical; conditions: for DeltaY (efficacy of inhibition) / HS (Hill slope): pH 7.4, 37 °C; for DeltaY (efficacy of inhibition) / HS (Hill slope) / IC50: ± 1 S.E.; for IC50: Tris-HCl buffer pH 7.4, 37 °C
T1 sequence (P00748 20-615): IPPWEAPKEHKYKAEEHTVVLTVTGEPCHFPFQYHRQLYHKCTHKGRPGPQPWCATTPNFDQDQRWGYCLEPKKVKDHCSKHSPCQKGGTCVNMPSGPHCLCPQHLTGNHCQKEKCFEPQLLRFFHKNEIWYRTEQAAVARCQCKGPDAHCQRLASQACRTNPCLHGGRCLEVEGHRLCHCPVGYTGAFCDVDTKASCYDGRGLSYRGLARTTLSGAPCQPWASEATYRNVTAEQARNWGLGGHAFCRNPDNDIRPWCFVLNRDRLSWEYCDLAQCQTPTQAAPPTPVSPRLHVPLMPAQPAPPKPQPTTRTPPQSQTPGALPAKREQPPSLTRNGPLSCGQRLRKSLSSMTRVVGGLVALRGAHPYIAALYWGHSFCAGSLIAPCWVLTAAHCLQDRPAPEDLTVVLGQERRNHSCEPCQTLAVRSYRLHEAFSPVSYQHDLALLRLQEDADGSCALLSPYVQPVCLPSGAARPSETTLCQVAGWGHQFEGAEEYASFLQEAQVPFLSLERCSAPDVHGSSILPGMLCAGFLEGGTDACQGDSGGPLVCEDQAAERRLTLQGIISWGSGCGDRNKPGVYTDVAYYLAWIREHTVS
Method in brief: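 Human FXIIa (stock 200 nM) was preincubated for 5 min with test compound or vehicle in Tris-HCl pH 7.4 with NaCl, 2.5 mM CaCl2, 0.1% PEG8000 and 0.02% Tween80 at 37 °C. Spectrozyme FXIIa (stock 5 mM) was then added. Twelve in-well concentrations (500–0.0025 μM) were tested. Residual activity was taken from the initial A405 rate, and a logistic fit gave IC50, efficacy and Hill slope (±1 S.E.).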

human plasma [1] = conditions: normal human plasma, positive controls; cited from earlier work
human plasma [2] = conditions: normal human plasma, positive controls; cited from earlier work; remark: listed apart in the source

CC(C)(C)c1ccc(C(=O)n2ncnc2N)cc1 [Inhibitor 3, (5-amino-1H-1,2,4-triazol-1-yl)(4-(tert-butyl)phenyl)methanone]
decrease in the inhibition potency (human FXIIa; FXIIa IC50 relative to inhibitor 1): 77.5 fold
DeltaY (efficacy of inhibition) (human FXIIa; human FXIIa): 82.1 ± 8.1%
HS (Hill slope) (human FXIIa; human FXIIa): 1.37 ± 0.69

CC(C)(C)c1ccc(C(=O)n2nc(C(=O)O)nc2N)cc1 [Inhibitor 4, 5-amino-1-(4-(tert-butyl)benzoyl)-1H-1,2,4-triazole-3-carboxylic acid]
IC50 (human FXIIa; IC50, human FXIIa): 699 µM
DeltaY (efficacy of inhibition) (human FXIIa; human FXIIa): 122.4 ± 23.4%
HS (Hill slope) (human FXIIa; human FXIIa): 1.05 ± 0.55

CNC(=O)c1nc(N)n(C(=O)c2ccc(C(C)(C)C)cc2)n1 [Inhibitor 5, 5-amino-1-(4-(tert-butyl)benzoyl)-N-methyl-1-1H-1,2,4-triazole-3-carboxamide]
IC50 (human FXIIa; human FXIIa): 340 ± 30.5 µM
DeltaY (efficacy of inhibition) (human FXIIa; human FXIIa): 103 ± 5%
HS (Hill slope) (human FXIIa; human FXIIa): 1.26 ± 0.27

O=C(NC[C@H]1CN(c2ccc(N3CCOCC3=O)cc2)C(=O)O1)c1ccc(Cl)s1 [Rivaroxaban]
APTT (EC×1.5) (human plasma [1]): ~0.06 µM
PT (EC×1.5) (human plasma [2]): ~0.08 µM
